# High-throughput results: PubChem BioAssay, Broad Institute
# Shown are actives, neighbours in structure and some others; about 2% of the full set was active somewhere.
# S100A4 inh HTS – inhibitors of human S100A4 binding to myosin IIA peptide. P26447. S100A4/TAMRA-MyoIIA peptide fluorescence polarization. inhibition, % at 10.7 µM. actives 0.14% (n = 360,000);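 active means mean inhibition of at least 70% across replicates, with every replicate also reaching that level; inconclusive means mean inhibition reaches 70% but some replicates fall short; inactive means mean inhibition below 70%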
# Target sequence (P26447 whole entry, looked up): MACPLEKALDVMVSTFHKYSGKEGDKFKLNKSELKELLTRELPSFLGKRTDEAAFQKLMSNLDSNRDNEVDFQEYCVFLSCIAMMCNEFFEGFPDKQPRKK
#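 System – human S100A4 monomer protein, biochemical binding assay · Buffer or medium – Calcium-containing HEPES buffer, pH 7.2 · Timing – 5 min between mix addition and reading · Also added – TAMRA-labelled myosin IIA heavy-chain peptide probe, 5 nM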
# CAL PDZ FP-1 – inhibitors of human CAL PDZ peptide binding; Q9HD26; purified CAL PDZ, TMR-peptide fluorescence polarization, 1 h; inhibition, % at 24.9 µM; actives 0.92% (n = 300,000); AID 602252;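 active means mean inhibition of at least 30% with at least half of replicates also reaching 30%; inconclusive means no clear call, values can overlap the other calls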;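 further: 0% = DMSO neutral control and 100% = excess unlabeled competitor peptide PRC23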
# C2C12 statin – suppressors of simvastatin-induced myotoxicity in C2C12 myotubes | ATP luminescence, 48 h; scaled: DMSO 0, geranylgeraniol control 100 | actives 0.78% (n = 330,000) | rescue of ATP level, % at 7.49 µM;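 active means mean ATP rescue above about 67%, or every replicate alone reaching that limit, limit read from the data, passing the limit was not always enough; inconclusive means no clear call, values can overlap the other calls; inactive means mean under the limit and some replicate under it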;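 further: myotubes were challenged with 10 µM simvastatin during compound exposure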
# dFosB act-1 – enhances mouse delta FosB homodimer DNA binding. P13346. purified delta FosB, TAMRA-CDK5 oligo fluorescence polarization; percent of positive-control signal above neutral wells. activation, % at 25 µM. actives 0.99% (n = 340,000);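 active means mean activation above about 17%, with every replicate also reaching it, limit read from the data, passing the limit was not always enough; inconclusive means only one of the two conditions met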
# Target sequence (P13346 whole entry, looked up): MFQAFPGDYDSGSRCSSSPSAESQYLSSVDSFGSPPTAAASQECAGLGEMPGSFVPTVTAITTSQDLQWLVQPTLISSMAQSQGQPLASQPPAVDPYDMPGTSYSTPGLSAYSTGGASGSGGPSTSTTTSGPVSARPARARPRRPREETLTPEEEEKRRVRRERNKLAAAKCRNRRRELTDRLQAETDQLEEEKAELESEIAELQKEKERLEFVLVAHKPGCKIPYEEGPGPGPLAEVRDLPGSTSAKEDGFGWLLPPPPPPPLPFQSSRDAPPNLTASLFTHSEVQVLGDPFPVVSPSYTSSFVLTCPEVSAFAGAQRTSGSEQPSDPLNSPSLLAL
# CAL PDZ FP-2 – human CAL PDZ-peptide interaction inhibition; AID 504414; Q9HD26; actives 0.02% (n = 330,000); purified CAL PDZ, TMR-peptide fluorescence polarization, 1 h; inhibition, % at 20 µM;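 active means highest replicate inhibition of at least 40%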;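 further: plate controls were DMSO neutral control wells for no effect and unlabeled competitor peptide control wells for full effect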
#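 Test system: purified CerCALP PDZ construct; Compound dosing: one concentration, 20 µM compound; Also added: TMR-labelled reporter peptide T*-PRC34 bound in PDZ groove; Read-out: inhibition from polarization loss; Controls: unlabelled peptide and DMSO controls; Signal: FP readout, S and P plane fluorescence; Incubation: 1 h at RT.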
# CDK5 p35 inh – blocks human CDK5/p35 kinase activity; Q00535+Q15078; Recombinant CDK5/p35, ADP-Glo luminescence, 60 min; inhibition, % at 10 µM; actives 0.01% (n = 330,000); AID 488839;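 active means highest replicate inhibition of at least 50% and at least 75% of replicates reaching 50%; inconclusive means only one of the two criteria met; inactive means both criteria failed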;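 further: plate controls were DMSO neutral control for no effect and GW8510 at 10 µM for full effect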
# dFosB act-2 – delta FosB (mouse) homodimer activation; shares compounds with dFosB act-1; purified delta FosB, TAMRA-CDK5 oligo fluorescence polarization; normalised: neutral wells 0, positive control 100; activation, % at 24.9 µM; 2,400 tested, under 10 active; AID 588690;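 active means highest replicate activation at or above 34% and every replicate reaching that threshold; inconclusive means meets only one of the two criteria; inactive means meets neither criterion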;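 further: higher polarization means more probe DNA bound by delta FosB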
# Starred values were filed as active, the others as inactive; ? = inconclusive; . = no result given.
SMILES,S100A4 inh HTS,CAL PDZ FP-1,C2C12 statin,dFosB act-1,CAL PDZ FP-2,CDK5 p35 inh,dFosB act-2
CC(C)C[C@@H](CN1CCCC1CN1C(=S)NC[C@@H]1Cc1ccc(O)cc1)N1C[C@H](Cc2ccccc2)N(CC2CCCCCC2)C1=S (stereo not given in full),-2,-5,6,45*,-1,-1,5
CC(C)NC(=O)N(C)C[C@@H]1Oc2ncc(C#Cc3ccccc3F)cc2C(=O)N([C@H](C)CO)C[C@H]1C,15,.,-9,.,.,.,.
COc1ccc(/C=N/NC(=O)c2ccc(Cl)cc2)cc1Cn1cc(Cl)cn1,-3,-2,.,40*,-4,-1,1
Nc1ccc(S(=O)(=O)Nc2nccc(/C=C/c3ccc(Cl)cc3Cl)n2)cc1,-6,-3,.,40*,-2,-4,-4
N#Cc1ccc(-c2cccnc2)nc1SCc1ccc(Cl)cc1Cl,.,-1,.,108*,-2,-1,3
CCCN(CCC)C(=O)c1ccccc1C(=O)N(CCC)CCC,.,0,6,-7,-1,-1,.
CCOc1cc(-c2nc(C)c(C(C)=O)n2O)ccc1OCC(=O)Nc1ccc(F)cc1,-3,.,.,-1,0,-4,.
CC(=O)Nc1ccc(NC(=O)CSc2nc3c([nH]c4ccccc43)c(=O)n2-c2ccccc2F)cc1,4,-13,-3,22*,9,-1,1
CCOC(=O)c1cccc(NC(=O)c2cc(C)nn2-c2ccccc2)c1,-6,4,-1,-22,-5,-1,.
COc1ccc(Br)cc1CNC(=O)C1CCN(c2nnc(N3CCCC3=O)s2)CC1,5,4,21,43*,-1,1,2
CCOc1ccc(CCN2C(=S)N([C@@H](CC(C)C)CN3CCCC3CN3C(=S)NC[C@@H]3CC(C)C)C[C@@H]2Cc2ccc(O)cc2)cc1 (stereo not given in full),0,1,-1,37*,0,0,3
O=C(Nc1nnc(C2CC2)s1)c1cccc(S(=O)(=O)N2CCc3ccccc32)c1,.,-4,5,51*,-2,0,1
COC(=O)c1ccc(OCC(=O)Nc2ccsc2C(=O)OC)cc1,0,-2,-2,36*,-2,2,2
CCOC(=O)c1ccc(NC(=O)C2C3CCCCC32)cc1 (stereo not given),-6,-2,-8,-2,1,1,.
Clc1ccc(C(c2nnnn2C2CCCC2)N2CCN(Cc3ccncc3)CC2)cc1 (stereo not given),.,-2,3,-6,0,-1,.
Cc1ccc(C)c(NC(=O)C(OC(=O)c2cc[n+]([O-])cc2)c2ccccc2)c1 (stereo not given),-4,6,0,-3,-1,1,.
COc1ccc(F)cc1C(=O)C1CCCN(C(=O)CCN2CCCCO2)C1 (stereo not given),1,0,-5,-3,0,-1,.
COC(=O)C[C@@H]1CC[C@H]2[C@H](COc3ccc(NC(=O)C4CC4)cc3C(=O)N2C)O1,-9,.,-7,.,.,.,.
Cc1cc(C)c(NC(=O)CSc2nc3ncc(Br)cc3[nH]2)c(C)c1,-5,3,-2,30*,-1,-1,-1
Cc1ccc(SCc2c(C(=O)N/N=C/c3ccccc3)nnn2-c2nonc2N)cc1,2,-3,.,25*,0,1,-1
Cc1ccc(SC(C)C(=O)Nc2ccncc2)cc1 (stereo not given),.,-3,27,-3,-2,2,.
Cc1ccc(C(=O)NCCNc2nc3cc(C)c(C)cc3cc2C)cc1,.,-1,-6,41*,-3,1,1
CCc1nnc(NC(=O)CSc2nc(N)c(NC(=O)c3ccc(OC)cc3)c(=O)[nH]2)s1,2,2,-29,48*,-2,1,-4
Cc1cc(OCC(=O)N2CCN(c3cccc(Cl)c3)CC2)c2c(C)c(C)c(=O)oc2c1,2,0,-74,39*,0,0,0
COc1ccc(-c2nnc(SCC(=O)Nc3cccc(Cl)c3)o2)cc1,.,2,-20,38*,-2,0,3
SMILES,S100A4 inh HTS,CAL PDZ FP-1,C2C12 statin,dFosB act-1,CAL PDZ FP-2,CDK5 p35 inh,dFosB act-2
COc1ccccc1-c1cc(C(=O)Nc2ccc(F)cc2F)no1,.,.,-7,25*,1,-1,2
O=C(CCC1CCCN(C(=O)c2ccc3c(c2)OCCO3)C1)NCc1ccccc1F (stereo not given),-6,1,4,-5,-1,2,.
Cc1ccc(-c2nnc(SCC(=O)Nc3sc(C)c(C)c3C#N)n2C)cc1,.,.,-6,100*,0,-1,2
O=C(Cc1ccc(Cl)cc1)NNC1CC(=O)N(c2ccc3ccccc3c2)C1=O (stereo not given),-5,-3,.,32*,0,0,3
O=C(CC1C(=O)NCCN1Cc1ccc(-c2ccccc2)cc1)NCc1ccccc1 (stereo not given),-2,0,-4,-2,0,-2,.
NC1=NC[C@@H](Cc2ccc(O)cc2)N1CCc1cc(C(F)(F)F)cc(C(F)(F)F)c1,-27,-5,-9,22*,-1,3,8
CCC1S/C(=C(\C#N)C(=O)NCc2ccco2)N(c2ccc(F)cc2)C1=O (stereo not given),.,4,13,-3,-1,1,.
CCN1C(=O)[C@H]2[C@H]3CN=C(SCc4ccccc4)N3[C@@](CC)(C(=O)OC)[C@H]2C1=O,-3,0,16,-1,1,-1,.
CCN(C(=O)COC(=O)COc1ccc2c(c1)CCC2)c1c(N)n(Cc2ccccc2)c(=O)[nH]c1=O,-3,-4,15,24*,-3,0,-1
O=C(c1cccs1)N1N=C(c2ccccc2)CC1c1ccccc1O (stereo not given),2,-2,.,31*,-3,1,.
O=C(Cn1nc(C(=O)O)c2ccccc2c1=O)Nc1nc(-c2ccccc2)cs1,3,-8,4,69*,.,-1,-2
O=C(N/N=C/c1cc([N+](=O)[O-])ccc1Cl)c1ccc2nc[nH]c2c1,.,.,9,35*,1,1,2
O=C(Nc1cc(Cl)ccc1Cl)c1cc(-c2ccco2)on1,-10,-3,3,18*,-2,1,-4
Cc1ccc(CNC(=O)c2cc3c(=O)n4ccccc4nc3n(Cc3ccco3)c2=N)cc1,-1,0,.,25*,-1,-1,0
